The values that follow come from ChEMBL document CHEMBL1125291, “New 8-(trifluoromethyl)-substituted quinolones. The benefits of the 8-fluoro group with reduced phototoxic risk” (1992).

Structures are written as SMILES. Values after ≈ are worked out from the molar mass of the structure shown. Bounds are passed on as bounds.

The species named for the first assay is Mus musculus. Briefly: Days of the first positive reaction in […] mice. Format: functional.
Conditions: not given
The essentials:
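Phototoxic skin reaction test in depilated female CD-1 mice. A single oral dose (gavage) or subcutaneous dose was given, followed 1 h later by 3 h of UVA exposure (320–400 nm). The regimen was repeated for up to 4 consecutive days, with initial doses of 30, 100 and 300 mg/kg. PTD50 was derived by the probit method. The first day of positive reaction and the no-effect dose were taken from the raw data.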
Take `NC1CCN(c2cc3c(cc2F)c(=O)c(C(=O)O)cn3C2CC2)CC1`: the “Day of first positve reaction” value was found to be 0.
Still for that read-out and setting: the result for `NC1CCN(c2c(F)cc3c(=O)c(C(=O)O)cn(C4CC4)c3c2C(F)(F)F)CC1` reads 0.

The species named for the next assay is Mus musculus. As to the kind of experiment: Number of mice which show positive phototoxic reaction in 5 mice.
Conditions: not given
Type of assay: functional.
As to `NC1CCN(c2cc3c(cc2F)c(=O)c(C(=O)O)cn3C2CC2)CC1`, the “No. of pos rxns” value stood at 0.
Same read-out and setting: the result for `NC1CCN(c2c(F)cc3c(=O)c(C(=O)O)cn(C4CC4)c3c2C(F)(F)F)CC1` reads 0.

A further assay relates to Escherichia coli. Briefly: In vivo efficacy in mouse protection test in Escherichia coli Vogel administered by subcutaneous injection. Format: functional. To be noted: Escherichia coli, sc; read-out: PD50. The essentials: (§1)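 Acute lethal systemic infections in female Charles River CD-1 mice. A single dose was given at challenge, orally by gavage or by subcutaneous injection. PD50 (median protective dose, mg/kg) was determined.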
As to `NC1CCN(c2cc3c(cc2F)c(=O)c(C(=O)O)cn3C2CC2)CC1`, the ED50 stood at 3.8 mg/kg.
Same read-out and setting: the result for `NC1CCN(c2c(F)cc3c(=O)c(C(=O)O)cn(C4CC4)c3c2C(F)(F)F)CC1` reads 4.5 mg/kg.

A further assay concerns Escherichia coli. As to the kind of experiment: In vivo efficacy in mouse protection test in Escherichia coli Vogel dose administered orally by gavage. Format: functional. To be noted: Escherichia coli, po; read-out: PD50. The essentials: as §1
`NC1CCN(c2cc3c(cc2F)c(=O)c(C(=O)O)cn3C2CC2)CC1`: the ED50 is 18 mg/kg.
Still for that read-out and setting: the result for `NC1CCN(c2c(F)cc3c(=O)c(C(=O)O)cn(C4CC4)c3c2C(F)(F)F)CC1` reads 12.5 mg/kg.

In a further assay the test system is Escherichia coli. As to the kind of experiment: Minimum inhibitory concentration (MIC) against gram negative bacteria Escherichia coli H-560. Format: functional. To be noted: Escherichia coli; read-out: MIC. The essentials:
(§2)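 MICs were determined by standard broth microtitration against 11 Gram-positive and Gram-negative organisms, in µg/mL. Values come from duplicate or triplicate experiments and are accurate to ±50%.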
In general, MIC refers to the smallest concentration in the dilution series that meets the test's criterion for growth inhibition. In the case of `NC1CCN(c2cc3c(cc2F)c(=O)c(C(=O)O)cn3C2CC2)CC1`, the MIC came out at 0.4 µg/mL (≈ 1.16 µM).
`NC1CCN(c2c(F)cc3c(=O)c(C(=O)O)cn(C4CC4)c3c2C(F)(F)F)CC1`: the MIC worked out at 0.2 µg/mL (≈ 0.484 µM).

In another assay the test system is Escherichia coli. Briefly: Minimum inhibitory concentration (MIC) against gram negative bacteria Escherichia coli Vogel. Format: functional. To be noted: Escherichia coli; read-out: MIC. The essentials:
as §2
Turning to `NC1CCN(c2cc3c(cc2F)c(=O)c(C(=O)O)cn3C2CC2)CC1`, the MIC came out at 0.4 µg/mL (≈ 1.16 µM).
The same measure, in the same setting: the result for `NC1CCN(c2c(F)cc3c(=O)c(C(=O)O)cn(C4CC4)c3c2C(F)(F)F)CC1` reads 0.2 µg/mL (≈ 0.484 µM).

The test system of a further assay is Enterobacter cloacae. Briefly: Minimum inhibitory concentration (MIC) against gram negative bacteria Enterobacter cloacae MA-2646. Format: functional.
Conditions: not given
The molecule `NC1CCN(c2cc3c(cc2F)c(=O)c(C(=O)O)cn3C2CC2)CC1` had an MIC of 0.4 µg/mL (≈ 1.16 µM).
The same measure, in the same setting: the result for `NC1CCN(c2c(F)cc3c(=O)c(C(=O)O)cn(C4CC4)c3c2C(F)(F)F)CC1` reads 0.2 µg/mL (≈ 0.484 µM).

The test system of the next assay is Klebsiella pneumoniae. As to the kind of experiment: Minimum inhibitory concentration (MIC) against gram negative bacteria Klebsiella pneumoniae MGH-2. Format: functional. To be noted: Klebsiella pneumoniae; read-out: MIC. The essentials:
as §2
For `NC1CCN(c2cc3c(cc2F)c(=O)c(C(=O)O)cn3C2CC2)CC1`, the MIC was 0.8 µg/mL (≈ 2.32 µM).
Still for that read-out and setting: the result for `NC1CCN(c2c(F)cc3c(=O)c(C(=O)O)cn(C4CC4)c3c2C(F)(F)F)CC1` reads 0.4 µg/mL (≈ 0.968 µM).

The species named for the next assay is Mus musculus. Briefly: Dose required to induce phototoxic reaction in 50% of mice by probit method at different dosage forms. Format: functional.
Conditions: not given
In turn, `NC1CCN(c2cc3c(cc2F)c(=O)c(C(=O)O)cn3C2CC2)CC1` returned a PTD50 greater than 100 mg/kg.
Still for that read-out and setting: the result for `NC1CCN(c2c(F)cc3c(=O)c(C(=O)O)cn(C4CC4)c3c2C(F)(F)F)CC1` reads greater than 100 mg/kg.

The species named for a further assay is Mus musculus. As to the kind of experiment: Dose which has no effect to induce phototoxic reaction in 50% of mice by probit method. Type of assay: functional.
Conditions: not given
`NC1CCN(c2cc3c(cc2F)c(=O)c(C(=O)O)cn3C2CC2)CC1` gave a No effect dose of 100 mg/kg.
Still for that read-out and setting: the result for `NC1CCN(c2c(F)cc3c(=O)c(C(=O)O)cn(C4CC4)c3c2C(F)(F)F)CC1` reads 100 mg/kg.

For the next assay, the system named is Mus musculus. As to the kind of experiment: Maximum tolerance dose was measured for phototoxic skin reaction by po administration. Type of assay: functional.
Conditions: not given
In general, MTD refers to the largest dose that counted as tolerated. Low values mean a narrow tolerated range, high ones a wide tolerated range. `NC1CCN(c2cc3c(cc2F)c(=O)c(C(=O)O)cn3C2CC2)CC1` yielded an MTD of 100 mg/kg.
The same measure, in the same setting: the result for `NC1CCN(c2c(F)cc3c(=O)c(C(=O)O)cn(C4CC4)c3c2C(F)(F)F)CC1` reads 100 mg/kg.

Tested on in another assay: not listed separately
As to the kind of experiment: Minimum inhibitory concentration (MIC) against gram negative bacteria Prot. rettgeri M-1771. Format: functional, Providencia rettgeri. Conditions: Providencia rettgeri; read-out: MIC. In a few lines:
as §2
With `NC1CCN(c2cc3c(cc2F)c(=O)c(C(=O)O)cn3C2CC2)CC1`, the MIC is 1.6 µg/mL (≈ 4.63 µM).
On to `NC1CCN(c2c(F)cc3c(=O)c(C(=O)O)cn(C4CC4)c3c2C(F)(F)F)CC1`, for which the MIC is 0.8 µg/mL (≈ 1.94 µM).

The next assay has as its system Pseudomonas aeruginosa. Briefly: Minimum inhibitory concentration (MIC) against gram negative bacteria Pseudomonas aeruginosa UI-18. Format: functional. Conditions: Pseudomonas aeruginosa; read-out: MIC. In a few lines:
as §2
On to `NC1CCN(c2cc3c(cc2F)c(=O)c(C(=O)O)cn3C2CC2)CC1`, for which the MIC was found to be 3.1 µg/mL (≈ 8.98 µM).
The same measure, in the same setting: the result for `NC1CCN(c2c(F)cc3c(=O)c(C(=O)O)cn(C4CC4)c3c2C(F)(F)F)CC1` reads 3.1 µg/mL (≈ 7.5 µM).

In the next assay the test system is Staphylococcus aureus. Briefly: Minimum inhibitory concentration (MIC) against gram positive bacteria Staphylococcus aureus H-228. Type of assay: functional. Conditions: Staphylococcus aureus; read-out: MIC. In a few lines: as §2
For the molecule `NC1CCN(c2cc3c(cc2F)c(=O)c(C(=O)O)cn3C2CC2)CC1`, the MIC was 1.6 µg/mL (≈ 4.63 µM).
Turning to `NC1CCN(c2c(F)cc3c(=O)c(C(=O)O)cn(C4CC4)c3c2C(F)(F)F)CC1`, the MIC worked out at 0.1 µg/mL (≈ 0.242 µM).

The test system of the next assay is Staphylococcus aureus. As to the kind of experiment: Minimum inhibitory concentration (MIC) against gram positive bacteria Staphylococcus aureus UC-76. Type of assay: functional. To be noted: Staphylococcus aureus; read-out: MIC. In a few lines: as §2
Turning to `NC1CCN(c2cc3c(cc2F)c(=O)c(C(=O)O)cn3C2CC2)CC1`, the MIC came to 0.2 µg/mL (≈ 0.579 µM).
Same read-out and setting: the result for `NC1CCN(c2c(F)cc3c(=O)c(C(=O)O)cn(C4CC4)c3c2C(F)(F)F)CC1` reads 0.05 µg/mL (≈ 0.121 µM).

In the next assay the test system is Enterococcus faecalis. Briefly: Minimum inhibitory concentration (MIC) against gram positive bacteria Streptococcus faecalis MGH-2. Format: functional. To be noted: Enterococcus faecalis; read-out: MIC. In a few lines:
as §2
On to `NC1CCN(c2cc3c(cc2F)c(=O)c(C(=O)O)cn3C2CC2)CC1`, for which the MIC amounted to 0.8 µg/mL (≈ 2.32 µM).
On the same count and under the same terms, the result for `NC1CCN(c2c(F)cc3c(=O)c(C(=O)O)cn(C4CC4)c3c2C(F)(F)F)CC1` reads 0.2 µg/mL (≈ 0.484 µM).

The next assay has as its system Streptococcus pneumoniae. As to the kind of experiment: Minimum inhibitory concentration (MIC) against gram positive bacteria Streptococcus pneumoniae SV-1. Type of assay: functional. Conditions: Streptococcus pneumoniae; read-out: MIC. In a few lines:
as §2
As to `NC1CCN(c2cc3c(cc2F)c(=O)c(C(=O)O)cn3C2CC2)CC1`, the MIC is 0.4 µg/mL (≈ 1.16 µM).
Same read-out and setting: the result for `NC1CCN(c2c(F)cc3c(=O)c(C(=O)O)cn(C4CC4)c3c2C(F)(F)F)CC1` reads 0.2 µg/mL (≈ 0.484 µM).

The subject of a further assay is Streptococcus pyogenes. As to the kind of experiment: Minimum inhibitory concentration (MIC) against gram positive bacteria Streptococcus pyogenes C-203. Type of assay: functional. To be noted: Streptococcus pyogenes; read-out: MIC. The essentials: as §2
With `NC1CCN(c2cc3c(cc2F)c(=O)c(C(=O)O)cn3C2CC2)CC1`, the MIC amounted to 0.4 µg/mL (≈ 1.16 µM).
The same measure, in the same setting: the result for `NC1CCN(c2c(F)cc3c(=O)c(C(=O)O)cn(C4CC4)c3c2C(F)(F)F)CC1` reads 0.1 µg/mL (≈ 0.242 µM).
